The list is not random: actives were taken first. Their share in the collection is about 2.3%.
PLAP act – human PLAP activation. P05187. purified PLAP enzyme, luminescent substrate read-out; hits give high values. activation fold at 20 µM. actives 1.2% (n = 96,000). AID 696; in the data active = activation fold above about 2
Ecoli tolC – E. coli tolC mutant growth inhibition; E. coli BW25113 tolC mutant growth, OD615; growth inhibition, % at 10 µM (by protocol); actives 2.2% (n = 65,000);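 active = growth inhibition at or above a cutoff equal to the mean over every tested compound plus 3 SD, cut at about 60% in these data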;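 also: growth measured after 20 h incubation at 37 °C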
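Signal: optical density read at 615 nm; Assay system: E. coli ΔtolC::kan strain BW25113; Times: 20 h incubation with compound, 37 °C; Dosing: 10 µM final, single dose.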
E coli WT exp – E. coli BW25113 growth inhibition, expanded screen; actives 0.15% (n = 98,000); AID 710; growth inhibition, % at 100 µM; OD600 absorbance;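 active = growth inhibition above about 50% at one test dose, limit read from the data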;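 also: growth measured after 20 h incubation at 37 °C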
HePTP inhibitor – blocks human HePTP tyrosine phosphatase; P35236; recombinant HePTP phosphatase activity, OD absorbance; inhibition, % at 20 µM; actives 0.64% (n = 110,000); AID 521; in the data active = inhibition above about 50%;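 also: plate controls were vehicle for no effect and reference inhibitor for full effect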
Target sequence (P35236 whole entry, looked up): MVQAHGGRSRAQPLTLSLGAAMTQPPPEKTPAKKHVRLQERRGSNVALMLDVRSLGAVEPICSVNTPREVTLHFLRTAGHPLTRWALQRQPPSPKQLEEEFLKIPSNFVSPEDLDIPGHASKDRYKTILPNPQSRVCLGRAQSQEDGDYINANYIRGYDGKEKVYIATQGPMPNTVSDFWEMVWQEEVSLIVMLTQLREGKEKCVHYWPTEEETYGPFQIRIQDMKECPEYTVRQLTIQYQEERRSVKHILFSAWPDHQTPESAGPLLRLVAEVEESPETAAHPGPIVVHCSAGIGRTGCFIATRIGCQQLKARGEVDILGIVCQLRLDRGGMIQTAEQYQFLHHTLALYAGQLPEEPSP
AP ELISA ortho – alternative pathway complement inhibition, orthogonal assay; Human serum alternative complement pathway, LPS-coated ELISA, C3 deposition; tested in compound mixtures; inhibition, % at 5 µM; actives 0.08% (n = 62,000); AID 1235;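 active = inhibition above 30% in each of the two pooled mixtures holding the compound, so the lower value exceeds 30%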;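 also: 0% = serum in Mg-EGTA without compound and 100% = EDTA serum blank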
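Assay system: Human serum alternative complement pathway, C3 deposition on LPS-coated wells | Incubation: 1 h serum-compound exposure at 37 °C | Doses: 5 µM per compound in ten-compound mixtures | Read-out: Percent inhibition | Technique: ELISA with HRP anti-human C3 antibody, TMB substrate, absorbance 450 nm | Replication: Two pool placements per compound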
Starred values were filed as active, the others as inactive.

What do the screens show for `Cc1ccc(C(C)C)c(OCC(=O)Nc2ccc(OC(F)(F)F)cc2)c1`?
HePTP inhibitor: 83.0*

What do the screens show for `COc1cc(C(=O)Nc2cccc(S(N)(=O)=O)c2)ccc1OCc1ccc(Cl)cc1`?
HePTP inhibitor: -8.3

What do the screens show for `Cc1cc(NC(c2cccnc2)c2ccc3cccnc3c2O)no1` (centres undefined)?
PLAP act: 2.4*; Ecoli tolC: -3.9; E coli WT exp: 21.0; HePTP inhibitor: 8.6; AP ELISA ortho: 7.1

What do the screens show for `CCOc1ccc(-c2cc(C(=O)NCc3ccc(F)cc3)c3ccccc3n2)cc1`?
HePTP inhibitor: -2.0

Results for Nc1nc(SCc2nc3scc(-c4cccs4)c3c(=O)[nH]2)n[nH]1 ?
PLAP act: 2.5*; Ecoli tolC: 8.1; E coli WT exp: 1.0; HePTP inhibitor: -4.2; AP ELISA ortho: -1.8

What do the screens show for `Cc1c(C(=O)Nc2ccc([N+](=O)[O-])cc2)cnn1-c1ccccc1`?
HePTP inhibitor: -10.4

Results for CCC1(C)Cc2c(sc3nc4n(c(=O)c23)CCS4)CO1 (centres undefined) ?
PLAP act: 1.4; Ecoli tolC: 6.2; E coli WT exp: 3.0; HePTP inhibitor: 3.0

Results for CC(C)(C)c1ccc(OCc2nc(-c3ccccn3)no2)c(Br)c1 ?
PLAP act: 1.5; Ecoli tolC: 100.0*; E coli WT exp: 3.0; HePTP inhibitor: 4.2; AP ELISA ortho: 1.8

What do the screens show for `COc1ccc(-n2c(Cc3cccn3C)nnc2SCC(=O)Nc2cccc(OC)c2)cc1`?
PLAP act: 1.6; Ecoli tolC: 19.5; E coli WT exp: 0.0; HePTP inhibitor: -7.5; AP ELISA ortho: -11.2

How did CCSc1nnc(NC(=O)c2cc(C)nc3ccccc23)s1 do in these assays?
PLAP act: 1; E coli WT exp: -3.0

What do the screens show for `CCc1cc(C(=O)Cc2ccc(F)cc2)c(O)cc1O`?
Ecoli tolC: 90.9*; HePTP inhibitor: 6.6; AP ELISA ortho: 4.3

What do the screens show for `CCOc1cc(S(=O)(=O)NCc2ccccn2)c(C)cc1C`?
PLAP act: 2.2*; Ecoli tolC: 4.8; E coli WT exp: 7.0; HePTP inhibitor: -9.3; AP ELISA ortho: 1.2

Results for CCOC(=O)C1=C(C)NC2=C(C(=O)CCC2)C1c1cccs1 (centres undefined) ?
PLAP act: 0.8; Ecoli tolC: 10.6; E coli WT exp: -8.0; HePTP inhibitor: -7.4; AP ELISA ortho: 15.5

Results for CN(C)Cc1nc2c(c(=O)[nH]1)C1(CCCCC1)Cc1ccccc1-2 ?
PLAP act: 1.7; Ecoli tolC: 61.8*; E coli WT exp: 3.0; HePTP inhibitor: 3.2; AP ELISA ortho: 9.5

Results for O=C(/C=C/c1ccco1)Nc1ccc(-c2nc3ccccc3s2)c(O)c1 ?
HePTP inhibitor: 104.0*

Results for CN(C)S(=O)(=O)Nc1ccc2c(c1)Cc1ccccc1-2 ?
PLAP act: 0.9; Ecoli tolC: -26.3; E coli WT exp: 0.0; HePTP inhibitor: 10.2; AP ELISA ortho: 2.2

What do the screens show for `Cc1cc(Nc2ccc(N3CCC(C)CC3)cc2)n2ncnc2n1`?
PLAP act: 2*; Ecoli tolC: 11.2; E coli WT exp: 1.0; HePTP inhibitor: -6.1; AP ELISA ortho: -14.7

How did O=C1c2[nH]nc(-c3ccccc3O)c2C(c2ccc(F)cc2)N1Cc1ccco1 (centres undefined) do in these assays?
PLAP act: 2.4*; Ecoli tolC: 100.0*; E coli WT exp: 0.0; HePTP inhibitor: -5.1; AP ELISA ortho: 1.0

What do the screens show for `CC(C)Oc1ccc(C2C3=C(CC(C)(C)CC3=O)Nc3ccccc3N2C(=O)Cc2ccccc2)cc1` (centres undefined)?
HePTP inhibitor: -0.5

What do the screens show for `COc1cccc(C(=O)N2CCN(C3CC4CCC3C4)CC2)c1` (centres undefined)?
HePTP inhibitor: -10.1

What do the screens show for `CCOC(=O)CSc1nnc(-c2cccc(OC)c2)n1-c1ccccc1`?
HePTP inhibitor: 93.8*

What do the screens show for `C=CCNC(=S)NNC(=O)c1ccc(OCC(C)C)cc1`?
PLAP act: 1.4; E coli WT exp: 4.0

What do the screens show for `CC(=O)c1cc(F)c(N2CCN(C(=O)c3ccco3)CC2)cc1C`?
PLAP act: 1.1; Ecoli tolC: 18.8; E coli WT exp: -4.0; HePTP inhibitor: 11.9; AP ELISA ortho: 14.7

Results for O=C(COc1ccc2ccccc2c1)NCCc1ccccc1 ?
HePTP inhibitor: -7.1

How did O=C(O)CN1C(=O)/C(=C\c2ccc(Cl)c(Cl)c2)SC1=S do in these assays?
HePTP inhibitor: -1.5
